Experimental data: PMC4784694 (Molecular cancer therapeutics, 2015)

What was measured:
breast cancer cells = conditions: Supplemental Figure 3B; others and own data
MDA-MB-231 tumors [1] = type: in vivo, NSG mice; conditions: eribulin 0.1 mg/kg i.v.; POL5551 20 mg/kg s.c. b.i.d.; Figure 5A–C
MDA-MB-231 tumors [2] = assay: Eribulin dose ranging in mice bearing MDA-MB-231 tumors; type: in vivo
Summary of the method: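 Female NSG mice, 6–8 weeks old, were inoculated with 5×10⁵ MDA-MB-231 cells in Matrigel into the #9 mammary fat pad to form orthotopic tumours. Eribulin was diluted in saline and given i.v. once a week, at 0.1 mg/kg for primary fat-pad therapy. Vehicle controls received saline. Weight change is reported as mean and range.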

Row | SMILES | SDF-1 mediated migration of breast cancer cells (breast cancer cells) | Primary MFP tumor growth (MDA-MB-231 tumors [1]) | Primary breast tumor reduction (MDA-MB-231 tumors [2]; eribulin 0.1 mg/kg single-agent, Supplemental Figure 5F) [%] | Mice survival (MDA-MB-231 tumors [2]; eribulin dose ranging, Supplemental Figure 5D) | Treatment associated weight loss (MDA-MB-231 tumors [2]; high dose of eribulin (>0.5 mg/kg), Supplemental Figure 5E)
1 | c1cc(CN2CCCNCCNCCCNCC2)ccc1CN1CCCNCCNCCCNCC1 [AMD3100] | can block SDF-1 mediated migration of breast cancer cells |  |  |  | 
2 | C=C1C[C@@H]2CC[C@@]34C[C@H]5O[C@H]6[C@@H](O3)[C@H]3O[C@H](CC[C@@H]3O[C@H]6[C@H]5O4)CC(=O)C[C@@H]3[C@@H](OC)[C@@H](C[C@H](O)CN)O[C@H]3C[C@H]3O[C@@H](CC[C@@H]1O2)C[C@@H](C)C3=C [eribulin, Eribulin] |  | decreased primary tumor growth rate | 50 | prolonged mice survival in a dose-dependent manner | greater treatment associated weight loss
